Laboratory results reported in PMC10338367 (Heliyon, 2023).

Experiments:
[1] = test system: normal human astrocytes (NHA); test: WST cell viability assay, NHA; type: cell-based
How it was run: (§1)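 Cells (MEM, 10% FBS, 37 °C, 5% CO₂) were seeded at 3 × 10³/well and pre-incubated 24 h. They were treated with test compound at 0.16, 0.8, 4, 20 or 100 μM for 24, 48 or 72 h, with DMSO as vehicle control. WST-1 was then added for 4 h at 37 °C and absorbance read at 516 nm (reference 600 nm). Viability was taken relative to untreated cells and IC50 read from dose-response curves at each time; ≥3 independent experiments.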

[2] = test system: LN229 human glioblastoma cells; test: WST cell viability assay, LN229; type: cell-based
How it was run: as §1

[3] = test system: A172 human glioblastoma cells; test: WST cell viability assay, A172; type: cell-based
How it was run: as §1

[4] = DPPH radical scavenging assay
[5] = test system: A172 cells; test: Flow cytometry analysis of cell cycle and apoptosis; type: cell-based, human; conditions: for G0-G1, percentage of cells / Sub G1, percentage of cells: A172, 4 μM
How it was run: (§2)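 Cells from MD Anderson were grown in MEM with 10% FBS, penicillin-streptomycin and 1% glutamine at 37 °C, 5% CO₂. About 1 × 10⁶ cells per 10-cm plate were exposed to test compound (4 or 10 μM) for 0, 24, 48 or 72 h. Cells were spun down, PBS-washed, fixed overnight (12 h) in chilled 70% ethanol and PI-stained. Sub-G1, G0/G1, S and G2/M fractions were measured; mean ± S.D. of three experiments, untreated controls at each time.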

[6] = test system: LN229 cells; test: as above; type: cell-based, human; conditions: for G0-G1, percentage of cells: LN229, 4 μM
How it was run: as §2

Structure (SMILES)	IC50 ([1]; 48 h) [µM]	IC50 ([2]; LN229, 24 h) [µM]	IC50 ([2]; LN229, 48 h) [µM]	IC50 ([2]; LN229, 72 h)	IC50 ([3]; A172, 72 h) [µM]	Percentage of antioxidant activity (DPPH) ([4]; 250 μM/mL) [%]	Percentage of antioxidant activity (DPPH) ([4]; 500 μM/mL) [%]	Percentage of antioxidant activity (DPPH) ([4]; 750 μM/mL) [%]	Percentage of antioxidant activity (DPPH) ([4]; 1000 μM/mL) [%]	also measured
CCCN(C)CCc1c[nH]c2ccccc12 [MPT, Methylprophyl tryptamine, reference compound]	0.47 ± 0.04	0.448 ± 0.3	0.447 ± 0.01	.44 ± 0.07 µM	0.43 ± 0.09					IC50 ([1]; 24 h): 0.49 ± 0.03 µM; IC50 ([1]; 72 h): 0.45 ± 0.04 µM; IC50 ([3]; A172, 48 h): 0.44 ± 0.13 µM
O=C1O[C@H]([C@@H](O)CO)C(O)=C1O [Ascorbic acid, reference compound]						74.08 ± 0.04	80.24 ± 0.01	85.79 ± 0.1	92.059 ± 0.08	
COc1ccc(C(c2c(O)c3ccccc3oc2=O)c2c(O)c3ccccc3oc2=O)cc1 [HL, 3,3′-[(4-methoxyphenyl)methanediyl]bis(4-hydroxy-2Hchromen-2-one)]	0.64 ± 0.06	9.55	1.78 ± 0.05	0.85 ± 0.07 µM	0.95	10.37 ± 0.08	15.12 ± 0.03	19.41 ± 0.02	25.62 ± 0.07	cell cycle arrest, phase ([5]; A172): cell cycle arrest was caused at G0/G1 phase; G0-G1, percentage of cells ([5]; 24 h): 67.66%; Sub G1, percentage of cells ([5]; 48 h): 6.48%; G0-G1, percentage of cells ([5]; 72 h): 59.23%; Sub G1, percentage of cells ([5]; 72 h): 4.55%; cell cycle arrest, phase ([6]; LN229): arrested at G0/G1 phase; G0-G1, percentage of cells ([6]; 24 h): 70.33%; G0-G1, percentage of cells ([6]; 48 h): 61.70%; G0-G1, percentage of cells ([6]; 72 h): 41.11%; IC50 ([1]; Homo sapiens, Astrocyte, 24 h): 3.21 ± 0.04 µM; IC50 ([1]; Homo sapiens, Astrocyte, 72 h): 0.22 ± 0.04 µM; IC50 ([3]; Homo sapiens, A 172, 24 h, A172, 24 h): 2.68 ± 0.19 µM
